Measurements from ChEMBL document CHEMBL5149991 (J Med Chem, 2021).

What was measured:
Histamine H3 receptor = Histamine H3 receptor (Homo sapiens, UniProt Q9Y5N1); experiment: Displacement of [3H]UR-PI294 from human histamine H3 receptor stably expressed in baculovirus infected Sf9 cell membrane co-expressing G-alphai2 and G-beta1gamma2 incubated for 60 mins by scintillation counting analysis; format: cell membranes
Method in brief: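 hH3R + Gαi2 + Gβ1γ2 expressed in Sf9 membranes. […] Mean ± SEM from N independent experiments in triplicate.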

[1] = target: Histamine H2 receptor (Cavia porcellus) (UniProt P47747); experiment: Agonist activity at histamine H2 receptor in spontaneous beating guinea pig right atrium assessed as increase in heart beat at 30 uM relative to histamine; format: functional, tissue-based; settings: Right cardiac atrium
Histamine H2 receptor [2] = target: T1, Histamine H2 receptor (Cavia porcellus, UniProt P47747); experiment: Agonist activity at histamine H2 receptor in spontaneous beating guinea pig right atrium assessed as increase in heart beat; format: functional, tissue-based, Right cardiac atrium
[3] = target: Histamine H2 receptor (Cavia porcellus) (UniProt P47747); experiment: Agonist activity at guinea pig histamine H2 receptor stably transfected in HEK293T cells co-expressing NlucN-mGs/gpH2R-NlucC assessed as maximum efficacy at 100 uM by mini-G protein recruitment assay relative to histamine; format: functional, cell-based
Histamine H2 receptor [4] = target: T2, Histamine H2 receptor (Homo sapiens, UniProt P25021); experiment: Agonist activity at human histamine H2 receptor stably expressed in HEK293T cells co-expressing ARRB2 incubated for 60 mins by beta-arrestin2 recruitment assay; format: functional, cell-based
Histamine H1 receptor = Histamine H1 receptor (Homo sapiens, UniProt P35367)
Histamine H2 receptor [5] = target: T2, Histamine H2 receptor; experiment: Displacement of [3H]UR-DE257 from human histamine H2 receptor stably expressed in baculovirus infected Sf9 cell membrane co-expressing RG-Salpha S incubated for 60 mins by scintillation counting analysis; format: cell membranes
D(3) dopamine receptor [6] = target: T3, D(3) dopamine receptor (Homo sapiens, UniProt P35462); experiment: Agonist activity at human D3 receptor stably expressed in HEK293T cells co-expressing ElucN-betaarr2 hD3R-ElucC by beta-arrestin2 recruitment assay; format: functional, cell-based
Histamine H2 receptor [7] = target: T2, Histamine H2 receptor; experiment: Agonist activity at human histamine H2 receptor stably expressed in HEK293T cells co-expressing NlucN-mGs/hH2R-NlucC assessed as induction of mini-Gs protein recruitment using furimazine as substrate measured for 45 mins by luminescence assay
D(2) dopamine receptor [8] = target: T4, D(2) dopamine receptor (Homo sapiens, UniProt P14416); experiment: Displacement of [3H]N-methylspiperone from human D2 long receptor stably expressed in HEK293T cells co-expressing luciferase and CEK incubated for 140 mins by radioligand competition binding based assay; format: cell-based
D(3) dopamine receptor [9] = target: T3, D(3) dopamine receptor; experiment: Displacement of [3H]N-methylspiperone from human D3 receptor stably expressed in HEK293T cells co-expressing luciferase and CEK incubated for 140 mins by radioligand competition binding based assay; format: cell-based
Histamine H4 receptor = Histamine H4 receptor (Homo sapiens, UniProt Q9H3N8)
Histamine H2 receptor [10] = target: T1, Histamine H2 receptor; experiment: Agonist activity at guinea pig histamine H2 receptor stably transfected in HEK293T cells co-expressing NlucN-mGs/gpH2R-NlucC by mini-G protein recruitment assay; format: functional, cell-based
D(2) dopamine receptor [11] = target: T4, D(2) dopamine receptor; format: functional, cell-based, HEK293T
Histamine H2 receptor [12] = target: T2, Histamine H2 receptor; experiment: Agonist activity at human histamine H2 receptor stably expressed in baculovirus infected Sf9 cell membrane co-expressing RG-Salpha S incubated for 90 mins by [35S]GTPgammaS binding based liquid scintillation counting method; format: functional, cell membranes
[13] = Chemical stability in pH 7.4 buffer measured at 0 to 2 weeks by HPLC analysis; format: physicochemical; settings: time 0-2 weeks

Chain of Histamine H4 receptor (Q9H3N8 whole entry): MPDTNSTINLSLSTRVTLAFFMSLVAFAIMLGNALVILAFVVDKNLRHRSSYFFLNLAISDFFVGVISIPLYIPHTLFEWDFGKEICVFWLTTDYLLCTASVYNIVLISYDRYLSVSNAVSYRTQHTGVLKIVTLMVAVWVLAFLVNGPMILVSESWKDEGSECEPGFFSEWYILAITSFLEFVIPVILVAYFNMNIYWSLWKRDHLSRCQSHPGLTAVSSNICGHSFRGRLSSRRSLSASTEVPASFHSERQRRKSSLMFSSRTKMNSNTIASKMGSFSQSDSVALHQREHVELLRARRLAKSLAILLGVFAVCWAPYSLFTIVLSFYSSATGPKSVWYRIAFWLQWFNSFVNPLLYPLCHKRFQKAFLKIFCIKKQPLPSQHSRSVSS
Chain of Histamine H3 receptor (Q9Y5N1 whole entry): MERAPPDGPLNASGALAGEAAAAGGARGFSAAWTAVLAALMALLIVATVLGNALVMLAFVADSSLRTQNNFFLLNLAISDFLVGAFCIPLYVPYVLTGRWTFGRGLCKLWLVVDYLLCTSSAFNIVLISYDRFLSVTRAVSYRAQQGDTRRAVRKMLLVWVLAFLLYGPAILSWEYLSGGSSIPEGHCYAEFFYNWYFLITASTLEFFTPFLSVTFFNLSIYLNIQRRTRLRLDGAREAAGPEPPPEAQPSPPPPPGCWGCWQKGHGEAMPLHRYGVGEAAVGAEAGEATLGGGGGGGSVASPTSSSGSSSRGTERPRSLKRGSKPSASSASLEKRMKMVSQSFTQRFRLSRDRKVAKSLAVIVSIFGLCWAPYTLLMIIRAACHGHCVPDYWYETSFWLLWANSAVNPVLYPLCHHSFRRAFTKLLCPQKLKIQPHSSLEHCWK
Chain of Histamine H1 receptor (P35367 whole entry): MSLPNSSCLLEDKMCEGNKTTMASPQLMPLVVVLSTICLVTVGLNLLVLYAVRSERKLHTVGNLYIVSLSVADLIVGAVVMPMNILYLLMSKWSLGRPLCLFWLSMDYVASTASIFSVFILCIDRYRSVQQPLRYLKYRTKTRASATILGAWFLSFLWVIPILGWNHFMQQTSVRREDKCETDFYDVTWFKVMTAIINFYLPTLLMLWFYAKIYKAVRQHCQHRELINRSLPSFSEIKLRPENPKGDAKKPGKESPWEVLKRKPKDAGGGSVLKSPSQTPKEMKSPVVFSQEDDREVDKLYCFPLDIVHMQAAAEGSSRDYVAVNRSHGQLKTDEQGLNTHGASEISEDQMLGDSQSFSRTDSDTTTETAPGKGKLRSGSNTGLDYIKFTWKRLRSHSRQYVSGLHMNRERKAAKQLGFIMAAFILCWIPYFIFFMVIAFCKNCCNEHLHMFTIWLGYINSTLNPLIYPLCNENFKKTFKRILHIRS
T2 sequence (P25021 whole entry): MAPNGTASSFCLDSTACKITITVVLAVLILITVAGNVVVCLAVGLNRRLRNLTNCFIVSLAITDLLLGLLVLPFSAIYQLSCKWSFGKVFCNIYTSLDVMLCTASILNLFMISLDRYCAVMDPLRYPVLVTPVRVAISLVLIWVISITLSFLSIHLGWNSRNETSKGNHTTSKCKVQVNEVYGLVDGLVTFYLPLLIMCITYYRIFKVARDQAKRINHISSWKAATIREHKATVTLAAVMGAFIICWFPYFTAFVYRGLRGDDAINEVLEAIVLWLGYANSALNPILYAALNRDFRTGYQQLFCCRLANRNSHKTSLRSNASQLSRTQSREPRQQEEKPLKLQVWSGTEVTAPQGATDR
T4 sequence (P14416 whole entry): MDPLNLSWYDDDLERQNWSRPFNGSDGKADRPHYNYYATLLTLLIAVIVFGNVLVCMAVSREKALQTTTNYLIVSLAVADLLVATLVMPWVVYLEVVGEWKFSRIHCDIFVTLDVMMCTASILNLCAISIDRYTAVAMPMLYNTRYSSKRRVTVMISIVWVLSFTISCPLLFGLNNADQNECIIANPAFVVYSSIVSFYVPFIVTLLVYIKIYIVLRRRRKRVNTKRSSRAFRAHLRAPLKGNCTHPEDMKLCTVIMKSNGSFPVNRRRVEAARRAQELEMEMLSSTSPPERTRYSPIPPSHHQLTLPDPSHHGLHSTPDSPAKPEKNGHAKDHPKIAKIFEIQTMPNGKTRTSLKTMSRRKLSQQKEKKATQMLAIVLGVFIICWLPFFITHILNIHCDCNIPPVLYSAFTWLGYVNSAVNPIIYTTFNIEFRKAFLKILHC
T3 sequence (P35462 whole entry): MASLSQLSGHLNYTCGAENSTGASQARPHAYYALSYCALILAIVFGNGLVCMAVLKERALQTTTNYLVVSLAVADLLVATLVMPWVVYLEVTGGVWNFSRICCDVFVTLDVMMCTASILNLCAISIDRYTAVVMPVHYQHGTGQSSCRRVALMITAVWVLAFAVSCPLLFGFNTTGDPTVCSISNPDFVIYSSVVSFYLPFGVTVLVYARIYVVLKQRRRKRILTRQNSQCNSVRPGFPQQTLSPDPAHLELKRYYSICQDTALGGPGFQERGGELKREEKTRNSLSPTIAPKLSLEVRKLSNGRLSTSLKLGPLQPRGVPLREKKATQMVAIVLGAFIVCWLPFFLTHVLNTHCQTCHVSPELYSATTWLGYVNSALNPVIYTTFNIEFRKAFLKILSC
Chain of Histamine H2 receptor (Cavia porcellus) (P47747 whole entry): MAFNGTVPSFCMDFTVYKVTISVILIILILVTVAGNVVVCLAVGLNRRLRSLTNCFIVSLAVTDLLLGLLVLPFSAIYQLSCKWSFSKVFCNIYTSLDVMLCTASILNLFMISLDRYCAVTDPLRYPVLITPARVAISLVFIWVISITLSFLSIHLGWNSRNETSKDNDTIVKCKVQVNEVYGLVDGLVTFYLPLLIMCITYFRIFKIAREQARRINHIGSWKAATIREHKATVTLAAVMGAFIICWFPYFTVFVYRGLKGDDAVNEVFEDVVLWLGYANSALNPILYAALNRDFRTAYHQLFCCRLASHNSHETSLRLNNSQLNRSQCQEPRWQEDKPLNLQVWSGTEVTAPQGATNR
T1 sequence (P47747 whole entry): as above

CC(NC(=O)/N=C(\N)NCCCc1nnc(N)s1)c1cccc(F)c1 (stereo not drawn)
Ki (Histamine H3 receptor): > 10 µM | Emax [1]: 110% | EC50 (Histamine H2 receptor [2]): 0.912 nM | Emax [3]: 93% | EC50 (Histamine H2 receptor [4]): 75.9 nM | Kd (Histamine H1 receptor): 4.5 nM | Ki (Histamine H1 receptor): 10.5 µM | Ki (Histamine H2 receptor [5]): 8.13 nM | EC50 (D(3) dopamine receptor [6]): 1910 nM | EC50 (Histamine H2 receptor [7]): 8.13 nM | Ki (D(2) dopamine receptor [8]): > 10000 nM | Ki (D(3) dopamine receptor [9]): 661 nM | Kd (Histamine H4 receptor): 16 nM | Ki (Histamine H4 receptor): > 10 µM | EC50 (Histamine H2 receptor [10]): 6.92 nM | EC50 (D(2) dopamine receptor [11]): > 10 µM

CC(CNC(=O)/N=C(\N)NCCCc1nnc(N)s1)C1CCCCC1 (stereo not drawn)
Ki (Histamine H3 receptor): 2.75 µM | EC50 (Histamine H2 receptor [4]): 135 nM | Kd (Histamine H1 receptor): 4.5 nM | Ki (Histamine H1 receptor): 7.41 µM | Ki (Histamine H2 receptor [5]): 19.5 nM | EC50 (D(3) dopamine receptor [6]): 1350 nM | EC50 (Histamine H2 receptor [7]): 10.7 nM | Ki (D(2) dopamine receptor [8]): 1620 nM | EC50 (Histamine H2 receptor [12]): 13.2 nM | Ki (D(3) dopamine receptor [9]): 234 nM | Kd (Histamine H4 receptor): 16 nM | Ki (Histamine H4 receptor): 12.6 µM | EC50 (D(2) dopamine receptor [11]): > 10 µM

C[C@@H](NC(=O)/N=C(\N)NCCCc1nnc(N)s1)c1ccccc1
Ki (Histamine H3 receptor): > 10 µM | Emax [1]: 98% | EC50 (Histamine H2 receptor [2]): 2.88 nM | Emax [3]: 90% | EC50 (Histamine H2 receptor [4]): 282 nM | Kd (Histamine H1 receptor): 4.5 nM | Ki (Histamine H1 receptor): > 10 µM | Ki (Histamine H2 receptor [5]): 12.9 nM | EC50 (D(3) dopamine receptor [6]): 1070 nM | EC50 (Histamine H2 receptor [7]): 20 nM | Ki (D(2) dopamine receptor [8]): > 10000 nM | Ki (D(3) dopamine receptor [9]): 3240 nM | Kd (Histamine H4 receptor): 16 nM | Ki (Histamine H4 receptor): > 10 µM | EC50 (Histamine H2 receptor [10]): 25.1 nM | EC50 (D(2) dopamine receptor [11]): > 10 µM

N/C(=N\C(=O)NCCCCCCNC(=O)/N=C(\N)NCCCc1nnc(N)s1)NCCCc1nnc(N)s1
Ki (Histamine H3 receptor): 10 µM | EC50 (Histamine H2 receptor [4]): 407 nM | Kd (Histamine H1 receptor): 4.5 nM | Ki (Histamine H1 receptor): 3.55 µM | Ki (Histamine H2 receptor [5]): 5.25 nM | EC50 (Histamine H2 receptor [7]): 20 nM | Ki (D(2) dopamine receptor [8]): 955 nM | EC50 (Histamine H2 receptor [12]): 34.7 nM | Kd (Histamine H4 receptor): 16 nM | Ki (Histamine H4 receptor): > 10 µM | EC50 (D(2) dopamine receptor [11]): 1.12 µM

Cc1ccc(CC(C)CNC(=O)/N=C(\N)NCCCc2nnc(N)s2)cc1.O=C(O)C(F)(F)F.O=C(O)C(F)(F)F (stereo not drawn)
Ki (Histamine H3 receptor): 2.34 µM | EC50 (Histamine H2 receptor [2]): 95.5 nM | Kd (Histamine H1 receptor): 4.5 nM | Ki (Histamine H1 receptor): 1.35 µM | EC50 (D(3) dopamine receptor [6]): > 10000 nM | Ki (D(2) dopamine receptor [8]): 1070 nM | Ki (D(3) dopamine receptor [9]): 2040 nM | Kd (Histamine H4 receptor): 16 nM | Ki (Histamine H4 receptor): 6.92 µM | EC50 (Histamine H2 receptor [10]): 14.8 nM | Stability [13]: Stable

CCCCCCNC(=O)/N=C(\N)NCCCc1nnc(N)s1
Ki (Histamine H3 receptor): > 10 µM | Emax [1]: 106% | EC50 (Histamine H2 receptor [2]): 4.79 nM | Emax [3]: 96% | EC50 (Histamine H2 receptor [4]): 1070 nM | Kd (Histamine H1 receptor): 4.5 nM | Ki (Histamine H1 receptor): 5.01 µM | Ki (Histamine H2 receptor [5]): 5.13 nM | EC50 (D(3) dopamine receptor [6]): 813 nM | EC50 (Histamine H2 receptor [7]): 6.03 nM | Ki (D(2) dopamine receptor [8]): > 10000 nM | Ki (D(3) dopamine receptor [9]): 589 nM | Kd (Histamine H4 receptor): 16 nM | Ki (Histamine H4 receptor): > 10 µM | EC50 (Histamine H2 receptor [10]): 2.29 nM | EC50 (D(2) dopamine receptor [11]): > 10 µM
